Results published in ChEMBL document CHEMBL1671650, “In vitro activity and preclinical profile of TMC435350, a potent hepatitis C virus protease inhibitor” (Antimicrob Agents Chemother, 2009).
The source made the active and inactive calls. The rule behind the calls is not given here.

Assays:
Hepatitis C virus [1] = assay: Antiviral activity against Hepatitis C virus in presence of 1 mg/ml alpha-1 acid glycoprotein
Hepatitis C virus [2] = assay: Antiviral activity against Hepatitis C virus in presence of 40 mg/ml human serum albumin
[3] = Cytotoxicity against human HT1080 cells after 3 to 4 days by resazurin proliferation assay; assay type: cell-based, HT-1080
How it was run: (§1)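 Human cell lines in DMEM with 10% heat-inactivated FBS and 2 mM L-glutamine (replicon cells plus 0.75 mg/ml G418 in maintenance). Exposed to compound for 3 to 4 days; resazurin fluorescence read-out. CC50 from inhibition curves.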

[4] = Ratio of AUC (0 to 31 hrs) in Sprague-Dawley rat liver to AUC (0 to 31 hrs) in Sprague-Dawley rat plasma at 40 mg/kg, po administered as single dose; assay type: ADME, organism-based; parameters: dose 40 mg/kg, route oral; conditions: read-out: Ratio AUC
How it was run: (§2)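 Male specific-pathogen-free Sprague-Dawley rats (200–300 g), three per group, single gastric intubation at 2 ml/kg of a vitamin E TPGS–PEG 400 solution; food and water ad libitum. Plasma sampled 30 min to 31 h; tissues dissected from oral groups. LC-MS/MS (LLOQ 1 ng/ml plasma, 5 ng/g tissue); noncompartmental analysis; ratios from mean of three rats.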

Hepatitis C virus [5] = assay: Antiviral activity against Hepatitis C virus 1b infected in human HuH7 cells assessed as viral RNA level after 72 hrs by luciferase reporter gene assay; assay type: functional, organism-based, Hepacivirus hominis; conditions: genotype 1b, Huh-7, 72 h
How it was run: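 Huh7-Luc cells carrying a genotype 1b con1 subgenomic replicon (clone ET, firefly luciferase, adaptive mutations E1202G/T1280I/K1846T). 2,500 cells/well, serial dilutions, 0.5% DMSO final, no G418. Luciferase signal read after 72 h; EC50 taken from the dose-response curve relative to medium control.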

[6] = AUC (0 to 24 hrs) in Sprague-Dawley rat at 40 mg/kg, po; assay type: ADME, organism-based; parameters: time < 24 hr, dose 40 mg/kg, route oral; conditions: plasma
How it was run: (§3)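 Male specific-pathogen-free Sprague-Dawley rats (200-300 g), three per group; single gastric intubation of vitamin E TPGS-polyethylene glycol 400 solution at 2 ml/kg. Plasma taken from orbital plexus at 0.5, 1, 2, 4, 8, 24 and 31 h; LC-MS/MS (LLOQ 1 ng/ml); noncompartmental analysis; rats fed and watered ad libitum.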

[7] = AUC (0 to infinity) in Sprague-Dawley rat at 40 mg/kg, po; assay type: ADME, organism-based; parameters: dose 40 mg/kg, route oral; conditions: plasma, read-out: AUBC; how it was run: as §3
[8] = Ratio of AUC (0 to 31 hrs) in Sprague-Dawley rat heart to AUC (0 to 31 hrs) in Sprague-Dawley rat plasma at 40 mg/kg, po administered as single dose; assay type: ADME, organism-based; parameters: dose 40 mg/kg, route oral; how it was run: as §2
[9] = AUC (0 to 24 hrs) in Sprague-Dawley rat at 4 mg/kg, iv; assay type: ADME, organism-based; parameters: time < 24 hr, dose 4 mg/kg, route intravenous; conditions: plasma
How it was run: (§4)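 Male specific-pathogen-free Sprague-Dawley rats (200-300 g), n = 3; single slow tail-vein bolus of 20% 2-hydroxypropyl-β-cyclodextrin formulation (pH 8.0) at 2 ml/kg. Plasma sampled from orbital plexus at 7 min, 20 min, 1, 3, 8, 24 and 31 h; LC-MS/MS (LLOQ 1 ng/ml); noncompartmental analysis of individual plasma profiles.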

[10] = Cytotoxicity against human MRC5 cells after 3 to 4 days by resazurin proliferation assay; assay type: cell-based; how it was run: as §1
[11] = Half life (8 to 24 hrs) in Sprague-Dawley rat plasma at 4 mg/kg, iv; assay type: ADME, organism-based; parameters: dose 4 mg/kg, route intravenous
How it was run: (§5)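 Male SPF Sprague-Dawley rats (200–300 g), n=3. Single slow i.v. tail-vein bolus at 4 mg/kg (2 ml/kg) in 20% hydroxypropyl-β-cyclodextrin, pH 8.0. Plasma sampled 7 min to 31 h, measured by LC-MS/MS (LLOQ 1 ng/ml). Noncompartmental analysis.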

Hepatitis B virus = assay: Antiviral activity against Hepatitis B virus infected in human HepG2.2.15 cells at 10 to 100 uM by quantitative PCR; assay type: functional, organism-based; conditions: HepG2 2.2.15
How it was run: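 HBV replication in HepG2.2.15 cells, measured by quantitative PCR. Highest concentration tested 10 to 100 μM.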

[12] = AUC (0 to infinity) in Sprague-Dawley rat at 4 mg/kg, iv; assay type: ADME, organism-based; parameters: time infinity, dose 4 mg/kg, route intravenous; conditions: plasma; how it was run: as §4
[13] = Tmax in Sprague-Dawley rat plasma at 40 mg/kg, po upto 31 hrs; assay type: ADME, organism-based; parameters: dose 40 mg/kg, route oral
How it was run: (§6)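 Male SPF Sprague-Dawley rats (200–300 g), three per group. Oral gavage at 40 mg/kg (2 ml/kg) in TPGS–PEG400 solution. Plasma sampled 0.5–31 h, measured by LC-MS/MS (LLOQ 1 ng/ml). Noncompartmental analysis.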

[14] = Ratio of AUC (0 to 31 hrs) in Sprague-Dawley rat adrenal gland to AUC (0 to 31 hrs) in Sprague-Dawley rat plasma at 40 mg/kg, po administered as single dose; assay type: ADME, organism-based; parameters: dose 40 mg/kg, route oral; how it was run: as §2
Hepatitis C virus [15] = assay: Inhibition of HCV 1b isolate con1 NS3/4A protease using RetS1 as a substrate by fluorescence resonance energy transfer cleavage assay
Hepatitis C virus [16] = assay: Antiviral activity against HCV 1b infected in human HuH7 cells assessed as log reduction in viral RNA level at 5 nM after 9 days by qRT-PCR; assay type: functional, organism-based; conditions: Hepacivirus hominis, genotype 1b, Huh-7
How it was run: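 Nine-day assay: replicon cells at 500 cells/well without G418, compound alone or with IFN-α. Medium with compounds refreshed every 3 days; cells harvested on days 3, 6 and 9 at 37°C, 5% CO2. HCV RNA measured by qRT-PCR and normalized to RPL13A.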

[17] = Ratio of AUC (0 to 31 hrs) in Sprague-Dawley rat thymus to AUC (0 to 31 hrs) in Sprague-Dawley rat plasma at 40 mg/kg, po administered as single dose; assay type: ADME, organism-based; parameters: dose 40 mg/kg, route oral; how it was run: as §2
[18] = Ratio of AUC (0 to 31 hrs) in Sprague-Dawley rat large intestine to AUC (0 to 31 hrs) in Sprague-Dawley rat plasma at 40 mg/kg, po administered as single dose; assay type: ADME, organism-based; parameters: dose 40 mg/kg, route oral; conditions: read-out: Ratio AUC; how it was run: as §2
Hepatitis C virus [19] = assay: microbe, parasite or virus in culture
[20] = Cmax in Sprague-Dawley rat plasma at 40 mg/kg, po upto 31 hrs by liquid chromatography-tandem mass spectrometry; assay type: ADME, organism-based; parameters: dose 40 mg/kg, route oral; how it was run: as §6
[21] = Cytotoxicity against human Saos2 cells after 3 to 4 days by resazurin proliferation assay; assay type: cell-based, SAOS-2; how it was run: as §1
[22] = tested on: Respiratory syncytial virus; assay: Antiviral activity against Respiratory syncytial virus infected in human HeLa cells at 10 to 100 uM; assay type: functional, organism-based
How it was run: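 RSV (LO strain) in HeLa/M cells, tetrazolium-based colorimetric read-out. Highest concentration tested 10 to 100 μM.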

[23] = Absolute bioavailability in Sprague-Dawley rat at 40 mg/kg, po; assay type: ADME, organism-based; conditions: in vivo
How it was run: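 Male SPF Sprague-Dawley rats (200–300 g, n = 3/group). Oral gavage at 40 mg/kg in vitamin E TPGS–PEG 400 solution (2 ml/kg); i.v. reference was a 4 mg/kg tail-vein slow bolus in 20% hydroxypropyl-β-cyclodextrin, pH 8.0. Plasma sampled up to 31 h and assayed by LC-MS/MS (LLOQ 1 ng/ml). Noncompartmental analysis; Fabs = dose-normalized mean AUC0-∞ p.o./i.v.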

[24] = Cytotoxicity against human HuH7 cells infected with Hepatitis C virus subtype 1b after 3 to 4 days by resazurin proliferation assay; assay type: cell-based, Huh-7; how it was run: as §1
[25] = Total plasma clearance in Sprague-Dawley rat at 4 mg/kg, iv; assay type: ADME, organism-based; parameters: dose 4 mg/kg, route intravenous; how it was run: as §5
Hepatitis C virus [26] = assay: Antiviral activity against HCV 1b infected in human HuH7 cells assessed as effect on cell viability upto 5 weeks; assay type: functional, organism-based; conditions: Hepacivirus hominis; genotype 1b; Huh-7
West Nile virus = assay: Antiviral activity against West Nile virus NY99/1 infected in green monkey Vero cells inhibition of virus-induced cytopathic effect at 10 to 100 uM; assay type: functional, organism-based
How it was run: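 Cytopathic effect inhibition assay: BVDV-NADL in MDCK cells; WNV-NY99/1 in Vero cells. Highest concentration tested 10 to 100 μM.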

Hepatitis C virus [27] = assay: microbe, parasite or virus in culture; remark: listed apart in the source

COc1ccc2c(O[C@@H]3C[C@H]4C(=O)N[C@]5(C(=O)NS(=O)(=O)C6CC6)C[C@H]5/C=C\CCCCN(C)C(=O)[C@@H]4C3)cc(-c3nc(C(C)C)cs3)nc2c1C [SIMEPREVIR]
EC50 (Hepatitis C virus [1]): 0.0114 µM | EC50 (Hepatitis C virus [2]): 0.0141 µM | CC50 [3]: 16 µM | Kp [4]: 39 | EC50 (Hepatitis C virus [5]): 0.0081 µM | EC90 (Hepatitis C virus [5]): 0.0236 µM | AUC(0-t) at 24 h [6]: 7.74 µg·h/mL | AUC [7]: 7.75 µg·h/mL | Kp [8]: 0.5 | AUC(0-t) at 24 h [9]: 1.74 µg·h/mL | CC50 [10]: 16 µM | half-life [11]: 4 h | Activity (Hepatitis B virus): inactive | AUC(0-inf) [12]: 1.75 µg·h/mL | Tmax [13]: 2 h | Kp [14]: 0.5 | Ki (Hepatitis C virus [15]): 0.0004 µM | Activity (Hepatitis C virus [16]): Active | Kp [17]: 0.5 | Kp [18]: 29 | EC50 ratio (Hepatitis C virus [19]): 1.7 | Cmax [20]: 1.43 µg/mL | CC50 [21]: 16 µM | Activity [22]: inactive | bioavailability [23]: 44% | CC50 [24]: 47 µM | clearance [25]: 2.3 L/h/kg | Activity (Hepatitis C virus [26]): inactive | Activity (West Nile virus): inactive | EC50 ratio (Hepatitis C virus [27]): 1.4
